Assay [1] has as its system A2058. As to the kind of experiment: Cytotoxicity against human A2058 cells assessed as growth inhibition after 96 hrs by CellTiter-Glo luminescence assay. The assay is classed as functional, cell-based. The following applies: A2058, 96 h. The procedure, abridged:
(§1)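 Antiproliferative activity was determined against the A2058 melanoma and H522-T1 lung cancer cell lines.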

For assay [2], the system named is A2780. As to the kind of experiment: Cytotoxicity against human A2780 cells assessed as growth inhibition. In kind it is functional, cell-based. The procedure, abridged: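 Drug-sensitive A2780 human ovarian cancer cell line; antiproliferative activity determined per a previously described protocol.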
Assay [3] in a line: Cytotoxicity against human H522-T1 cells assessed as growth inhibition after 96 hrs by CellTiter-Glo luminescence assay. Particulars: H522-T1, 96 h. The assay is classed as functional, cell-based. The procedure, abridged:
as §1

For assay [4], the system named is A2780. The assay can be described thus: Selectivity ratio of IC50 for human A2780 cells to IC50 for human H522-T1 cells. In kind it is functional.
The test system of assay [5] is A2058. As to the kind of experiment: Selectivity ratio of IC50 for human A2780 cells to IC50 for human A2058 cells. In kind it is functional.

We go through eleven compounds from ChEMBL document CHEMBL2375271, “Antiproliferative Homoisoflavonoids and Bufatrienolides from Urginea depressa” (J Nat Prod, 2013).

Take `C[C@]12CC[C@H]3[C@@H](CCC4=C[C@@H](O[C@@H]5O[C@H](CO)[C@@H](O)[C@H](O)[C@H]5O)CC[C@@]43C=O)[C@@]1(O)CC[C@@H]2c1ccc(=O)oc1`: the values for the IC50 (in the assay on A2058 [1]; with A2780 [2]; in assay [3]) were 48 nM, 24 nM and 34 nM, respectively.

In the case of `CC(=O)O[C@@H]1C[C@]2(O)[C@@H]3CCC4=C[C@@H](O[C@@H]5O[C@H](CO)[C@@H](O)[C@H](O)[C@H]5O)CC[C@]4(C=O)[C@H]3CC[C@]2(C)[C@H]1c1ccc(=O)oc1`, the IC50 in the assay with A2058 [1] amounted to 60 nM; in the assay on A2780 [2] it was 11 nM; in assay [3] it was 44 nM.

On to `COc1ccc(C[C@H]2COc3cc(OC)c(OC)c(OC)c3C2=O)cc1`, for which the values for the half-maximal inhibitory concentration (IC50) (with A2058 [1]; in the assay on A2780 [2]; in assay [3]) were 690 nM, 1350 nM and 740 nM, respectively.

Regarding `CC[C@]1(O)C[C@@H]2CN(CCc3c([nH]c4ccccc34)[C@@](C(=O)OC)(c3cc4c(cc3OC)N(C)[C@H]3[C@@](O)(C(=O)OC)[C@H](OC(C)=O)[C@]5(CC)C=CCN6CC[C@]43[C@@H]65)C2)C1` [VINBLASTINE], the figures for the IC50 (with A2058 [1]; in assay [3]) were 3.7 nM and 5.2 nM, respectively.

On to `COc1cc2c(c(OC)c1OC)C(=O)[C@@](O)(Cc1ccc3c(c1)OCO3)CO2` [URGINEANIN D], for which the IC50 in the assay on A2058 [1] came out at 380 nM; in the assay on A2780 [2] it was 350 nM; in assay [3] it was 430 nM.

In the case of `COc1cc2c(c(OC)c1OC)C(=O)[C@@H](Cc1ccc3c(c1)OCO3)CO2` [URGINEANIN E], the IC50 in the assay on A2058 [1] was greater than 10000 nM; in the assay on A2780 [2], 1440 nM; in assay [3] it was greater than 10000 nM.

As to `C[C@@H]1O[C@@H](O[C@H]2[C@@H](O)[C@H](O[C@@H]3C=C4CC[C@@H]5[C@H](CC[C@]6(C)[C@@H](c7ccc(=O)oc7)CC[C@]56O)[C@@]4(C)CC3)O[C@@H](C)[C@@H]2O[C@@H]2O[C@H](CO)[C@@H](O)[C@H](O)[C@H]2O)[C@H](O)[C@H](O)[C@H]1O`, the IC50 was determined as 180 nM in the assay with A2058 [1], 111 nM in the assay with A2780 [2] and 110 nM in assay [3].

Consider `C[C@@H]1O[C@@H](O[C@H]2[C@@H](O)[C@H](O[C@@H]3C=C4CC[C@@H]5[C@H](CC[C@]6(C)[C@@H](c7ccc(=O)oc7)CC[C@]56O)[C@@]4(C=O)CC3)O[C@@H](C)[C@@H]2O[C@@H]2O[C@H](CO)[C@@H](O)[C@H](O)[C@H]2O)[C@H](O)[C@H](O)[C@H]1O`, for which the IC50 came out at 76 nM with A2058 [1], 41 nM in the assay on A2780 [2] and 51 nM in assay [3].

Turning to `COc1ccc(C[C@H]2COc3cc(O)cc(O)c3C2=O)cc1`, the results for the IC50 (in the assay with A2058 [1]; in the assay with A2780 [2]; in assay [3]) were greater than 10000 nM, 23000 nM and greater than 10000 nM, respectively.

Consider `COc1ccc(C[C@@]2(O)COc3cc(OC)c(OC)c(OC)c3C2=O)cc1`, for which the IC50 with A2058 [1] stood at 68 nM; in the assay on A2780 [2] it was 320 nM; in assay [3] it was 71 nM. The “Ratio IC50” value in the assay on A2780 [4] and in the assay on A2058 [5] was 5 in each case.

Consider `COc1cc2c(c(OC)c1OC)C(=O)[C@@](O)(Cc1ccc(O)cc1)CO2`, for which the IC50 is greater than 10000 nM in the assay with A2058 [1], 3400 nM in the assay with A2780 [2] and 6780 nM in assay [3].
